Assay results reported in ChEMBL document CHEMBL1134636, “Structure-activity studies on nociceptin analogues: ORL1 receptor binding and biological activity of cyclic disulfide-containing analogues of nociceptin peptides” (J Med Chem, 2001).
Peptide text beside a SMILES is read from it.

What was measured:
Nociceptin receptor [1] = biological target: T1, Nociceptin receptor (Homo sapiens, UniProt P41146); test: Efficacy for human ORL1 receptor expressing HEK293 cells; format: functional, cell-based
T1 sequence (P41146 whole entry): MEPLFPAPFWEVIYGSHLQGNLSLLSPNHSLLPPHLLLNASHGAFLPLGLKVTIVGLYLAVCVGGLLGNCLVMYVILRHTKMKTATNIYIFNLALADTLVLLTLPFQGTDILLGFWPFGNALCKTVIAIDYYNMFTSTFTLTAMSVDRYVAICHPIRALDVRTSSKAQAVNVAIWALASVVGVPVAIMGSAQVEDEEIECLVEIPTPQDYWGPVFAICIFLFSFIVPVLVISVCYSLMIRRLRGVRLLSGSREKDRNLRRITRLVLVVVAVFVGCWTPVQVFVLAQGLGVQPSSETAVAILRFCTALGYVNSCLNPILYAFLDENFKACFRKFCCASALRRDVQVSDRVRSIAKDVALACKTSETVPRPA
Summary of the method: (§1)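 Membranes from HEK-293 cells expressing human ORL1 (10 μg) were incubated for 30 min at 24 °C with peptides (0.01 nM to 10 μM) in 20 mM HEPES pH 7.4 with 100 mM NaCl, 10 mM MgCl₂, 1 mM EDTA, 5 μM GDP and 400 pM [³⁵S]GTPγS. Binding was read with WGA-coated SPA beads.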

Nociceptin receptor [2] = biological target: T1, Nociceptin receptor; test: Efficacy for human ORL1 receptor expressing HEK293 cell membrane; format: functional, cell-based; summary of the method: as §1
Nociceptin receptor [3] = biological target: T1, Nociceptin receptor; test: Displacement of [3H]NC from human ORL1 receptor expressing HEK293 cell membrane; format: cell membranes

C[C@@H](O)[C@H](NC(=O)[C@H](Cc1ccccc1)NC(=O)CNC(=O)CNC(=O)[C@@H](N)Cc1ccccc1)C(=O)NCC(=O)N[C@H]1CSSC[C@@H](C(=O)N[C@@H](CCCN=C(N)N)C(=O)N[C@@H](CCCCN)C(N)=O)NC(=O)[C@H](CO)NC(=O)[C@H](CCCCN)NC(=O)[C@H](CCCN=C(N)N)NC1=O (HELM PEPTIDE1{F.G.G.F.T.G.C.R.K.S.C.R.K.[am]}$PEPTIDE1,PEPTIDE1,7:R3-11:R3$$$V2.0)
EC50 (Nociceptin receptor [1]): 156 nM | Emax (Nociceptin receptor [2]): 120% | IC50 (Nociceptin receptor [3]): 3.04 nM
